From ChEMBL document CHEMBL5143609, “Enigmazole C: A Cytotoxic Macrocyclic Lactone and Its Ring-Opened Derivatives from a New Species of Homophymia Sponge” (2022)

Tests used:
Type in all cases: functional
Details in all cases: for CC50: read-out: LC50 (the source's name)
MDA-MB-231 = assay: Cytotoxicity against human MDA-MB-231 cells
In short: (§1)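 Cell-growth inhibition was tested in human tumor lines: A-549 lung carcinoma, HT-29 colorectal carcinoma, MDA-MB-231 breast adenocarcinoma and PSN-1 pancreatic adenocarcinoma. GI50 is the concentration giving 50% inhibition of cell growth, calculated by a literature procedure. TGI and LC50 endpoints were also reported.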

PSN1 = assay: Cytotoxicity against human PSN1 cells; in short: as §1
HT-29 = assay: Cytotoxicity against human HT-29 cells; in short: as §1
A549 = assay: Cytotoxicity against human A549 cells; in short: as §1

SMILES	GI50 (MDA-MB-231) [µM]	TGI (MDA-MB-231) [µM]	CC50 (MDA-MB-231) [µM]	GI50 (PSN1) [µM]	TGI (PSN1) [µM]	CC50 (PSN1) [µM]	GI50 (HT-29) [µM]	TGI (HT-29) [µM]	CC50 (HT-29) [µM]	GI50 (A549) [µM]	TGI (A549) [µM]	CC50 (A549) [µM]
C=C1CC(C)CC2CC(=O)C=C(C[C@H](O)CC[C@H](C)C(=O)OC(c3coc(/C=C(/C)C(C)OC)n3)C1)O2 (some centres undefined)	> 19	> 19	> 19	8.7	> 19	> 19	18	> 19	> 19	9.9	> 19	> 19
C=C(C[C@@H](C)C[C@@H]1CC(=O)C=C(/C=C/CC[C@H](C)C(=O)O)O1)C[C@H](O)c1coc(/C=C(/C)[C@@H](C)OC)n1	4.1	> 19	> 19	1.1	> 19	> 19	1	3.7	> 19	1.4	> 19	> 19
